Here are results for nine molecules from paper PMC12679438 (RSC Advances, 2025).

One series relates to RAMOS. The experiment in a line: MTS cytotoxicity assay, 72 h, RAMOS. The format is cell-based, human. An outline of the steps:
(§1)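 Human lines were kept at 37 °C, 5% CO2 in recommended medium plus 10% FCS, penicillin–streptomycin, 2 mM glutamine, 1 mM bicarbonate, 1 mM pyruvate and 20 mM HEPES, and were mycoplasma-tested biweekly. Cells were exposed to test compound for 72 h on a robotic screening platform, then read by MTS. DMSO-treated cells were the negative control. IC50 came from dose–response curves, mean of ≥6 replicates.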
(In general: Tetrazolium assays rely on reduction of a dye to a coloured formazan, in cell work by metabolically active cells.)

The subject of the next series is BJ. Nature of the series: MTS cytotoxicity assay, 72 h, BJ fibroblasts. The class given is cell-based, human. An outline of the steps:
as §1

In another series the test system is MRC-5. Nature of the series: MTS cytotoxicity assay, 72 h, MRC-5 fibroblasts. Conditions: read-out: IC50 MRC-5. The format is cell-based, human. In a few lines:
as §1

A further series addresses Recombinant BTK (Homo sapiens, UniProt Q06187). The experiment in a line: In vitro biochemical kinase assay.
The next series concerns HCT116. The experiment in a line: MTS cytotoxicity assay, 72 h, HCT116. The class given is cell-based, human. Conditions: read-out: IC50 HCT116. An outline of the steps:
as §1

For a further series, the system named is CCRF-CEM. The experiment in a line: MTS cytotoxicity assay, 72 h, CCRF-CEM. The format is cell-based, human. In a few lines:
as §1

In another series the test system is Jurkat. Nature of the series: MTS cytotoxicity assay, 72 h, Jurkat. The class given is cell-based, human. An outline of the steps: as §1
Another series has as its system A549. Nature of the series: MTS cytotoxicity assay, 72 h, A549. Conditions: read-out: IC50 A549. The class given is cell-based, human. An outline of the steps: as §1
In the next series the test system is U2OS. Nature of the series: MTS cytotoxicity assay, 72 h, U2OS. The format is cell-based, human. In a few lines: as §1
The subject of a further series is K562. The experiment in a line: MTS cytotoxicity assay, 72 h, K562. The class given is cell-based, human. Conditions: read-out: IC50 K562. An outline of the steps: as §1
The test system of another series is HCT116-p53. Nature of the series: MTS cytotoxicity assay, 72 h, HCT116-p53. The format is cell-based, human. An outline of the steps:
as §1

Series [1] relates to panel of human cell lines. The experiment in a line: MTS cytotoxicity assay, statements over groups of cell lines of the panel. The class given is cell-based. The following applies: for IC50: Homo sapiens, 72 h, read-out: IC50 across all tested cell lines; for IC50 / cytotoxicity in fibroblast cells: non-cancerous fibroblasts (BJ, MRC-5), stated together in the text. In a few lines: as §1

Experiment in series [2]: as above
The following applies: human. The format is cell-based, human. In a few lines: as §1

The next series addresses T1, Recombinant ITK (Homo sapiens, UniProt Q08881).
T1 sequence (Q08881 1-620): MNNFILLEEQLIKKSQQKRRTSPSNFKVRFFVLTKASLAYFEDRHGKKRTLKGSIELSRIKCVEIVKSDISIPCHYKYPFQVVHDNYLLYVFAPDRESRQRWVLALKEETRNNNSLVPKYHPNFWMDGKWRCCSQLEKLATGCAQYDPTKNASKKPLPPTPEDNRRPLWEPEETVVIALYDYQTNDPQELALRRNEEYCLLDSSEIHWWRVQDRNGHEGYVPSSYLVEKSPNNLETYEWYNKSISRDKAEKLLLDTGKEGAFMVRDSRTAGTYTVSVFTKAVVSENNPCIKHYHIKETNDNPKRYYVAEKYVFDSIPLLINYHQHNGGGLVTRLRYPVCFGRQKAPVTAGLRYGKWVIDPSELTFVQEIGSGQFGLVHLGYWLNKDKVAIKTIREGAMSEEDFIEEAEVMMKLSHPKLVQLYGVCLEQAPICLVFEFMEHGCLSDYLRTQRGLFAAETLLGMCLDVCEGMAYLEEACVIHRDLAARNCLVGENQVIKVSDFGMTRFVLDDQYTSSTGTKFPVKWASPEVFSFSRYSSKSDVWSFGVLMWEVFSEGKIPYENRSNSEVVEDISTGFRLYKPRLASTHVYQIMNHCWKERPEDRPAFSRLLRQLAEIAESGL
The experiment in a line: In vitro biochemical kinase assay. Conditions: ibrutinib 100 µM; vs. DMSO control.

Where [3] appears, read: ITK/BTK null, MTS, 72 h, mean of ≥6 replicates.
Setting [4] is: Homo sapiens, Ramos, read-out: IC50 RAMOS.
Setting [5] is: Homo sapiens, BJ, read-out: IC50 BJ.
Setting [6] is: Homo sapiens, CCRF-CEM, read-out: IC50 CCRF-CEM.
The mark [7] stands for this setting: Homo sapiens, Jurkat, read-out: IC50 Jurkat.
[8] abbreviates: Homo sapiens, U2OS, read-out: IC50 U2OS.
Setting [9] is: Homo sapiens, read-out: IC50 HCT116-p53.

Entries after “also recorded” stand apart in the source; their conditions may differ. Where two headings read alike, the source gives them in different places. A value given as a limit tells only on which side of the number the result lay.

Recombinant BTK, sequence (Q06187 whole entry): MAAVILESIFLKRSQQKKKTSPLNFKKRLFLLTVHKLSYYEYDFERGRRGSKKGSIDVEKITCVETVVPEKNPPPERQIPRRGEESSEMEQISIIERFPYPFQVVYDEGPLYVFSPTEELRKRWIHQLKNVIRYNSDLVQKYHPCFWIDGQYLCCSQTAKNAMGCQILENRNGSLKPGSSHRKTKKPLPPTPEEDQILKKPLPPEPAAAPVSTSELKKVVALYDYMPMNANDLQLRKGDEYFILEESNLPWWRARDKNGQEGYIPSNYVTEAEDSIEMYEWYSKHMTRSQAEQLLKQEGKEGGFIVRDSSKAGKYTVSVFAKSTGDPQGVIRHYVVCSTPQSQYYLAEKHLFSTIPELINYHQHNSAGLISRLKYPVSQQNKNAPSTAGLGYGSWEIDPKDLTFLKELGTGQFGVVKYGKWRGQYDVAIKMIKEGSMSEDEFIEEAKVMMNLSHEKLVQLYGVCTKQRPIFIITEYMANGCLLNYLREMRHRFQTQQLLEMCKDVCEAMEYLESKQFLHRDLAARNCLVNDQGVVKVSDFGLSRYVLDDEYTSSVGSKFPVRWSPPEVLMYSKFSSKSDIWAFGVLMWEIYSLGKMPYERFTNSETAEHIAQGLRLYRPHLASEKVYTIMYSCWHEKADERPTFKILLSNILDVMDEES

For the molecule “1-(6-(3,5-difluorophenyl)-3-oxo-2,3-dihydropyridazin-4-yl)-N-(furan-2-ylmethyl)azetidine-3-carboxamide [Compound 22]”, the IC50 is 22.3 µM with RAMOS (read-out: IC50 RAMOS, BTK positive, MTS, mean of ≥6 replicates); above 50 µM in the series with BJ (read-out: IC50 BJ, Non-cancer fibroblasts, MTS, mean of ≥6 replicates); above 50 µM in the series with MRC-5 (Non-cancer fibroblasts, MTS, 72 h, mean of ≥6 replicates); above 10 µM at Recombinant BTK (read-out: IC50 BTK activity, ADP-Glo, 0–10 µM range); 40.3 µM in the series with HCT116 (setting [3]); 18.5 µM in the series with CCRF-CEM (read-out: IC50 CCRF-CEM, ITK positive, MTS, mean of ≥6 replicates). The IC50 with Jurkat (read-out: IC50 Jurkat, ITK positive, MTS, mean of ≥6 replicates) is 11.2 µM; in the series on A549 (setting [3]), above 50 µM; in the series with U2OS (read-out: IC50 U2OS, ITK/BTK null, MTS, mean of ≥6 replicates), 36.2 µM; in the series with K562 (BTK positive, MTS, 72 h, mean of ≥6 replicates), 21.4 µM; in the series with HCT116-p53 (read-out: IC50 HCT116-p53, ITK/BTK null, MTS, mean of ≥6 replicates), 41.2 µM. Further, the “BTK inhibition (in words)” value at Recombinant BTK (ADP-Glo, 0–10 µM range) is listed as “partial BTK inhibition; also recorded: partial activity against BTK”. The “maximal inhibition of BTK” value on Recombinant BTK (at 10 µM) is at most 50%.
Consider `O=C(NCC(F)(F)F)C1CN(c2cc(-c3ccncc3)n[nH]c2=O)C1` [Compound 34, 1-(3-oxo-6-(pyridin-4-yl)-2,3-dihydropyridazin-4-yl)-N-(2,2,2-trifluoroethyl)azetidine-3-carboxamide], for which the IC50 with RAMOS (setting [4]) was above 50 µM; in the series with BJ (setting [5]), above 50 µM; in the series with MRC-5 (Homo sapiens, MRC5, 72 h), above 50 µM; in the series on HCT116 (Homo sapiens, HCT-116, 72 h), above 50 µM; with CCRF-CEM (setting [6]), above 50 µM; in the series on Jurkat (setting [7]), above 50 µM. Besides, the IC50 in the series on A549 (Homo sapiens, A549, 72 h) was above 50 µM; in series [1] it was above 50 µM; in the series with U2OS (setting [8]), above 50 µM; in the series with K562 (Homo sapiens, K562, 72 h), above 50 µM; in the series on HCT116-p53 (setting [9]) it was above 50 µM.
For `O=C(NCC(F)(F)F)C1CN(c2cc(-c3ccccc3)n[nH]c2=O)C1` [Compound 35, 1-(3-oxo-6-phenyl-2,3-dihydropyridazin-4-yl)-N-(2,2,2-trifluoroethyl)azetidine-3-carboxamide], the IC50 in the series on RAMOS (setting [4]) is above 50 µM; with BJ (setting [5]) it was above 50 µM; in the series with MRC-5 (Homo sapiens, MRC5, 72 h) it was above 50 µM; in the series with HCT116 (Homo sapiens, HCT-116, 72 h) it was above 50 µM; in the series on CCRF-CEM (setting [6]), above 50 µM; in the series on Jurkat (setting [7]), above 50 µM. The IC50 in the series on A549 (Homo sapiens, A549, 72 h) was above 50 µM; in series [1], above 50 µM; with U2OS (setting [8]), above 50 µM; in the series on K562 (Homo sapiens, K562, 72 h) it was above 50 µM; in the series with HCT116-p53 (setting [9]), above 50 µM.
Turning to `O=C(NCC(F)(F)F)C1CN(c2cc(-c3cccc(F)c3)n[nH]c2=O)C1` [Compound 36, 1-(6-(3-fluorophenyl)-3-oxo-2,3-dihydropyridazin-4-yl)-N-(2,2,2-trifluoroethyl)azetidine-3-carboxamide], the IC50 with RAMOS (setting [4]) was above 50 µM; with BJ (setting [5]), above 50 µM; in the series on MRC-5 (Homo sapiens, MRC5, 72 h), above 50 µM; in the series on HCT116 (Homo sapiens, HCT-116, 72 h), above 50 µM; with CCRF-CEM (setting [6]) it was above 50 µM; in the series with Jurkat (setting [7]) it was above 50 µM. The IC50 with A549 (Homo sapiens, A549, 72 h) is above 50 µM; in series [1] it was above 50 µM; in the series with U2OS (setting [8]) it was above 50 µM; with K562 (Homo sapiens, K562, 72 h), above 50 µM; with HCT116-p53 (setting [9]), above 50 µM.
Consider `COc1ccc(-c2cc(N3CC(C(=O)NCC(F)(F)F)C3)c(=O)[nH]n2)cc1` [Compound 37, 1-(6-(4-methoxyphenyl)-3-oxo-2,3-dihydropyridazin-4-yl)-N-(2,2,2-trifluoroethyl)azetidine-3-carboxamide], for which the IC50 is above 50 µM in the series on RAMOS (setting [4]); above 50 µM in the series on BJ (setting [5]); above 50 µM in the series on MRC-5 (Homo sapiens, MRC5, 72 h); above 50 µM with HCT116 (Homo sapiens, HCT-116, 72 h); above 50 µM with CCRF-CEM (setting [6]); above 50 µM with Jurkat (setting [7]). The IC50 with A549 (Homo sapiens, A549, 72 h) is above 50 µM; in [1] it was above 50 µM; in the series on U2OS (setting [8]), above 50 µM; in the series with K562 (Homo sapiens, K562, 72 h) it was above 50 µM; in the series with HCT116-p53 (setting [9]), above 50 µM.
In the case of `O=C(NCC(F)(F)F)C1CN(c2cc(-c3ccc(Cl)cc3)n[nH]c2=O)C1` [Compound 38, 1-(6-(4-chlorophenyl)-3-oxo-2,3-dihydropyridazin-4-yl)-N-(2,2,2-trifluoroethyl)azetidine-3-carboxamide], the IC50 with RAMOS (setting [4]) was above 50 µM; in the series with BJ (setting [5]), above 50 µM; in the series with MRC-5 (Homo sapiens, MRC5, 72 h) it was above 50 µM; in the series with HCT116 (Homo sapiens, HCT-116, 72 h), above 50 µM; in the series with CCRF-CEM (setting [6]) it was 29.9 µM; in the series on Jurkat (setting [7]), 44.9 µM. Moreover, the IC50 is above 50 µM with A549 (Homo sapiens, A549, 72 h); above 50 µM in the series with U2OS (setting [8]); above 50 µM in the series with K562 (Homo sapiens, K562, 72 h); above 50 µM with HCT116-p53 (setting [9]). For the same molecule, the “IC50 / cytotoxicity in fibroblast cells” value in series [1] is on record as “No significant cytotoxicity”.
Turning to `O=C(NCC(F)(F)F)C1CN(c2cc(-c3ccc(F)cc3F)n[nH]c2=O)C1` [Compound 39, 1-(6-(2,4-difluorophenyl)-3-oxo-2,3-dihydropyridazin-4-yl)-N-(2,2,2-trifluoroethyl)azetidine-3-carboxamide], the IC50 in the series on RAMOS (setting [4]) is above 50 µM; with BJ (setting [5]), above 50 µM; in the series with MRC-5 (Homo sapiens, MRC5, 72 h) it was above 50 µM; in the series on HCT116 (Homo sapiens, HCT-116, 72 h), above 50 µM; in the series with CCRF-CEM (setting [6]), 26.8 µM; in the series on Jurkat (setting [7]) it was above 50 µM. In addition, the IC50 was above 50 µM with A549 (Homo sapiens, A549, 72 h); above 50 µM in the series with U2OS (setting [8]); above 50 µM in the series on K562 (Homo sapiens, K562, 72 h); above 50 µM in the series on HCT116-p53 (setting [9]). The “IC50 / cytotoxicity in fibroblast cells” value in series [1] was “No significant cytotoxicity”.
`O=C(c1ccc(F)cc1)C1CN(c2cc(-c3ccncc3)n[nH]c2=O)C1` [Compound 52, 4-(3-(4-fluorobenzoyl)azetidin-1-yl)-6-(pyridin-4-yl)pyridazin-3(2H)-one]: the IC50 with RAMOS (setting [4]) is 13.2 µM; in the series with BJ (setting [5]), above 50 µM; in the series on MRC-5 (Homo sapiens, MRC5, 72 h) it was above 50 µM; in the series with HCT116 (Homo sapiens, HCT-116, 72 h) it was above 50 µM; in the series with CCRF-CEM (setting [6]) it was above 50 µM; with Jurkat (setting [7]), 20.7 µM. The IC50 was above 50 µM in the series on A549 (Homo sapiens, A549, 72 h); above 50 µM in the series with U2OS (setting [8]); above 50 µM in the series with K562 (Homo sapiens, K562, 72 h); above 50 µM with HCT116-p53 (setting [9]). In addition, the IC50 at 72 h in [2] (A549, HCT116, HCT116-p53 and U2OS ITK-null cancer cell lines) was above 50 µM; in series [2] (BJ and MRC-5 non-cancerous fibroblast cell lines) it was above 50 µM.
`C=CC(=O)N1CCC[C@@H](n2nc(-c3ccc(Oc4ccccc4)cc3)c3c(N)ncnc32)C1` [ibrutinib, reference compound]: the “inhibition of ITK activity (assay validation)” value at Recombinant ITK is recorded as “significant inhibition”.
